Test results reported in ChEMBL document CHEMBL1221173, “Dynamic imaging of protease activity with fluorescently quenched activity-based probes” (Nat Chem Biol, 2005).
Active and inactive are the calls of the source. The rule behind the calls is not given here.

What was measured:
[1] = biological target: Procathepsin L (Homo sapiens) (UniProt P07711); experiment: Binding affinity to human recombinant cathepsin L assessed as protein labeling at 0.1 to 10 uM after 30 mins using SDS-PAGE and Typhoon laser flatbed canning method
How it was run: (§1)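 Recombinant enzyme (cathepsin B, bovine, 0.4 µg; cathepsin L, human, 0.7 µg) in pH 5.5 acetate buffer (50 mM acetate, 2 mM DTT, 5 mM MgCl₂). Optional 30 min pretreatment at 25 °C with general papain-family inhibitor JPM-OEt (25 µM), or DMSO. Probe at increasing concentrations for 30 min. Stopped with SDS sample buffer, SDS-PAGE, gel fluorescence scanned.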

[2] = biological target: Cathepsin B (Mus musculus) (UniProt P10605); experiment: Binding affinity to cathepsin B in mouse NIH/3T3 cells monolayers assessed as protein labeling at 1 uM after 4 to 5 hrs by fluorescence microscopy; format: cell-based; conditions: NIH3T3
How it was run: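 Live NIH-3T3 cells on glass coverslips, pretreated 1 h with JPM-OEt (50 µM) or 0.1% DMSO. Probe (1 µM) added to growth medium, pH 7.4, for 4–5 h. Moved to phenol red-free medium with LysoTracker (50 nM final) for lysosome co-localization, then imaged by inverted fluorescence microscopy. Some cells first washed 3 h in medium with JPM-OEt or DMSO.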

[3] = biological target: Cathepsin B (Bos taurus) (UniProt P07688); experiment: Binding affinity to bovine recombinant cathepsin B assessed as protein labeling at 0.1 to 10 uM after 30 mins using SDS-PAGE and Typhoon laser flatbed canning method; how it was run: as §1
[4] = biological target: Procathepsin L (Homo sapiens) (UniProt P07711); experiment: Inhibition of human cathepsin L using Z-FR-AMC substrate assessed as inhibition association constant by fluorimetric assay
How it was run: (§2)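 Cathepsin B or L (1 nM final) with inhibitor at 10–2,000 nM plus 10 µM substrate (Z-RR-AMC for B, Km 114 µM; Z-FR-AMC for L, Km 7.1 µM), 3.5% DMSO. AMC fluorescence (Ex 370/Em 460 nm) read continuously for 30 min. k_app from inhibition curves converted to k_ass = k_app(1+[S]/K_M).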

[5] = biological target: Cathepsin B (Mus musculus) (UniProt P10605); experiment: Binding affinity to cathepsin B in mouse NIH/3T3 cells assessed as protein labeling at 1 uM after 30 mins using SDS-PAGE and Typhoon laser flatbed canning method; format: cell-based; conditions: NIH3T3
How it was run: (§3)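 NIH-3T3 monolayers seeded one day before. Pretreated 1 h with JPM-OEt (50 µM) or 0.1% DMSO, then probe added to medium at pH 7.4 (final DMSO 0.2%) for the indicated times. Cells PBS-washed and lysed in SDS sample buffer, then boiled. Equal protein run on 12% SDS-PAGE, gel scanned at Ex/Em 532/580 nm.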

[6] = Binding affinity to recombinant cathepsin X assessed as protein labeling at 0.1 to 10 uM after 30 mins using SDS-PAGE and Typhoon laser flatbed canning method
[7] = biological target: Cathepsin B (Bos taurus) (UniProt P07688); experiment: Inhibition of bovine cathepsin B using Z-RR-AMC substrate assessed as inhibition association constant by fluorimetric assay; how it was run: as §2
[8] = biological target: Procathepsin L (Homo sapiens) (UniProt P07711); experiment: Binding affinity to cathepsin L in human MCF10A cells grown on reconstituted basement membrane exposed to 1 uM compounds assessed as protein labeling after 3 days by confocal fluorescence microscopy; conditions: MCF-10A
[9] = biological target: Cathepsin S (Homo sapiens) (UniProt P25774); experiment: Binding affinity to recombinant cathepsin S assessed as protein labeling at 0.1 to 10 uM after 30 mins using SDS-PAGE and Typhoon laser flatbed canning method
[10] = biological target: T1, Procathepsin L (Mus musculus) (UniProt P06797); experiment: Binding affinity to cathepsin L in mouse NIH/3T3 cells assessed as protein labeling at 1 uM after 30 mins using SDS-PAGE and Typhoon laser flatbed canning method; format: cell-based; conditions: NIH3T3; how it was run: as §3
T1 sequence (whole entry): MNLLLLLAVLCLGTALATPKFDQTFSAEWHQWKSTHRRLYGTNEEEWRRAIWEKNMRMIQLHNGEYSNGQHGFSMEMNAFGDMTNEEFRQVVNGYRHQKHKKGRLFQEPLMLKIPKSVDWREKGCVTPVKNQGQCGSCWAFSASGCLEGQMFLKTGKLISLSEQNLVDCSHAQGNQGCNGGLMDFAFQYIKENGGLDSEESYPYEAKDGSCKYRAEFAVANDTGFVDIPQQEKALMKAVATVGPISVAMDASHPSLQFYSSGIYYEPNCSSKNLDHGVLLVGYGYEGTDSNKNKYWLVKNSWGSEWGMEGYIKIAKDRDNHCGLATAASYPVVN

[11] = Cytotoxicity against mouse NIH/3T3 cells; format: cell-based; conditions: nih3t3
[12] = biological target: Cathepsin B (Homo sapiens) (UniProt P07858); experiment: Binding affinity to cathepsin B in human MCF10A cells grown on reconstituted basement membrane exposed to 1 uM compounds assessed as protein labeling after 3 days by confocal fluorescence microscopy; conditions: MCF-10A
[13] = biological target: Cathepsin B (Homo sapiens) (UniProt P07858); experiment: Binding affinity to cathepsin B in 8 day old human MCF10A cells grown on reconstituted basement membrane assessed as protein labeling exposed to 1 uM for 3 hrs followed by washing overnight with growth media by confocal fluorescence microscopy; format: cell-based; conditions: MCF-10A
How it was run: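 Day 8 three-dimensional MCF-10A cultures on reconstituted basement membrane, grown without probe. Treated with 1 µM probe for 3 h in assay medium (2% horse serum, 5 ng/ml EGF), washed overnight, then cold-methanol fixed. Immunostained overnight at 4 °C with rabbit anti-human cathepsin B, then secondary antibody and DAPI. Imaged by confocal microscopy.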

Procathepsin L (Homo sapiens), sequence (P07711 114-333 limits assumed): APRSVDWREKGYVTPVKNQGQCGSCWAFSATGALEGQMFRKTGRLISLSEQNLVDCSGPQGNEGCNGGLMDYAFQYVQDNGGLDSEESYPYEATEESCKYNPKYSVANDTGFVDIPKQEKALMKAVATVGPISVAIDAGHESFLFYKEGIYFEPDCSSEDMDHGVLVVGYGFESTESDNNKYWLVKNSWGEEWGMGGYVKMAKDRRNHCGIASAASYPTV
Cathepsin B (Mus musculus), sequence (P10605 80-333 limits assumed): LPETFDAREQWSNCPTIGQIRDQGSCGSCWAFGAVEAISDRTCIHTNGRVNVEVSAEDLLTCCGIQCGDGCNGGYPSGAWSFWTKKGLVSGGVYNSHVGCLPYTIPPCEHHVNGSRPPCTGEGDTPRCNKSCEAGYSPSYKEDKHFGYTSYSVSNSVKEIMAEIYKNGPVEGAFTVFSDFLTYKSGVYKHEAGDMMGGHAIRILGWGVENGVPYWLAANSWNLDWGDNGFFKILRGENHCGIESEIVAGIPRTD
Cathepsin S (Homo sapiens), sequence (P25774 115-331 limits assumed): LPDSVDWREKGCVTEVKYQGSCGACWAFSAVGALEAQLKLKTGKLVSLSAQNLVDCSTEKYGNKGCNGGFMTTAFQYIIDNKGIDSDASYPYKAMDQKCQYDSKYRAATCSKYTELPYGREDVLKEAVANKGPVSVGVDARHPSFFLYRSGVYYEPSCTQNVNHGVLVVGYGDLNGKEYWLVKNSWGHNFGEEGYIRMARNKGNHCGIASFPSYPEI

Activity [1] | Activity [2] | Activity [3] | INH [4] | Activity [5] | Activity [6] | INH [7] | Activity [8] | Activity [9] | Activity [10] | Activity [12] | Activity [13] | SMILES | Activity [11]
Active | Active | Active | 7000 M⁻¹ s⁻¹ | inactive | Active | 275 M⁻¹ s⁻¹ | Active | Active | Active | Active | – | COc1ccc(-c2ccc3n2[B-](F)(F)[N+]2=C(C)C(CCC(=O)NCCCCCC(=O)NCCCC[C@@H](NC(=O)[C@@H](Cc4ccccc4)NC(=O)OCc4ccccc4)C(=O)COC(=O)CNC(=O)C4CCN(S(=O)(=O)c5ccccc5-c5c6cc/c(=[N+](/C)c7ccccc7)cc-6oc6cc(Nc7ccccc7)ccc56)CC4)=C(C)C2=C3)cc1 | Non-toxic
– | – | – | 1180 M⁻¹ s⁻¹ | – | – | 212 M⁻¹ s⁻¹ | – | – | – | – | – | COc1ccc(-c2ccc3n2[B-](F)(F)[N+]2=C(C)C(CCC(=O)NCCCCCC(=O)NCCCC[C@@H](NC(=O)[C@@H](Cc4ccccc4)NC(=O)OC(C)(C)C)C(=O)COC(=O)c4c(C)cccc4C)=C(C)C2=C3)cc1 | –
Active | Active | Active | 2580 M⁻¹ s⁻¹ | Active | Active | 1260 M⁻¹ s⁻¹ | Active | Active | Active | Active | Active | COc1ccc(-c2ccc3n2[B-](F)(F)[N+]2=C(C)C(CCC(=O)NCCCCCC(=O)NCCCC[C@@H](NC(=O)[C@@H](Cc4ccccc4)NC(=O)OCc4ccccc4)C(=O)COC(=O)c4c(C)cccc4C)=C(C)C2=C3)cc1 | Non-toxic
– | – | – | 296000 M⁻¹ s⁻¹ | – | – | 38500 M⁻¹ s⁻¹ | – | – | – | – | – | COc1ccc(-c2ccc3n2[B-](F)(F)[N+]2=C(C)C(CCC(=O)NCCCCCC(=O)NCCCC[C@@H](NC(=O)[C@H](N)Cc4ccccc4)C(=O)COC(=O)c4c(C)cccc4C)=C(C)C2=C3)cc1 | –
